The source of these data is ChEMBL document CHEMBL1145938, “Synthesis and structure-activity relationship of aminobenzophenones. A novel class of p38 MAP kinase inhibitors with high antiinflammatory activity” (J Med Chem, 2003).

Where only a bound is given, the exact number is not on record here.

Test [1] concerns the target T1, Mitogen-activated protein kinase 14 (Homo sapiens, UniProt Q16539). Nature of the test: In vitro inhibitory activity determined against human mitogen-activated protein kinase p38 alpha.
The target of test [2] is T2, MAP kinase p38 (Homo sapiens, UniProt O15264+Q15759+Q16539+P53778). The test is described as follows: In vitro inhibition of IL1-beta release from LPS stimulated human peripheral blood mononuclear cells. Format: functional. The procedure, abridged:
(§1)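 Human PBMC from buffy coats (Lymphoprep), 5×10^5 cells/mL in RPMI1640 with 2% FCS, glutamine, penicillin/streptomycin; 30 min preincubation with compound, then LPS stimulation, 18 h at 37 °C, 5% CO2.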

Test [3] concerns the target T2, MAP kinase p38. The test is described as follows: In vitro inhibition of TNF-alpha release from LPS stimulated human peripheral blood mononuclear cells. Format: functional. The procedure, abridged:
as §1

Test [4] deals with Mitogen-activated protein kinase; ERK1/ERK2 (Homo sapiens) (UniProt P27361+P28482). The test is described as follows: Inhibition of Mitogen-activated protein kinase 3/Mitogen-activated protein kinase 1 (ERK) at 10 uM. It counts as protein assay. In outline:
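MCF-7 cells stimulated with EGF; ERK1/2 activity measured with a modified cell-signalling ERK1/2 kinase kit in presence of compound.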

Test [5] has as its target T1, Mitogen-activated protein kinase 14. The test is described as follows: Inhibition of Mitogen-activated protein kinase p38 alpha at 1 uM. In outline:
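FLAG-tagged p38α cDNA was transfected into COS-1 cells. Kinase activity of the expressed isoform was measured with compound at 1 μM.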

Test [6] has as its target Mitogen-activated protein kinase 11 (Homo sapiens) (UniProt Q15759). The test is described as follows: Inhibition of Mitogen-activated protein kinase p38 beta at 1 uM. In outline:
(§2)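 FLAG-tagged p38 isoform cDNA (β2, γ or δ) transfected into COS-1 cells; kinase activity of the expressed isoform measured with compound at 1 μM.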

Test [7] has as its target T3, Mitogen-activated protein kinase 13 (Homo sapiens) (UniProt O15264).
T3 sequence (whole entry): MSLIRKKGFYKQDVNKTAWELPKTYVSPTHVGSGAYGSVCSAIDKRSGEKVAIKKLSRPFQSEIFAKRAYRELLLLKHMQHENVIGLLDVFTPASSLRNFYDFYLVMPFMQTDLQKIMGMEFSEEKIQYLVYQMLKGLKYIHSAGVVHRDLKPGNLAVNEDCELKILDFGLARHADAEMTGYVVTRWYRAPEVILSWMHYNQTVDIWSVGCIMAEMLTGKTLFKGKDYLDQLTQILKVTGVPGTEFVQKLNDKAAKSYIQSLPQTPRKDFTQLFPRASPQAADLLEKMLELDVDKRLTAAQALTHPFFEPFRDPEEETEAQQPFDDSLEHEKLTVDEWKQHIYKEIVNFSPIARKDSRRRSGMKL
The test is described as follows: Inhibition of Mitogen-activated protein kinase p38 delta at 1 uM. In outline:
as §2

Test [8] addresses T4, Mitogen-activated protein kinase 12 (Homo sapiens) (UniProt P53778).
T4 sequence (whole entry): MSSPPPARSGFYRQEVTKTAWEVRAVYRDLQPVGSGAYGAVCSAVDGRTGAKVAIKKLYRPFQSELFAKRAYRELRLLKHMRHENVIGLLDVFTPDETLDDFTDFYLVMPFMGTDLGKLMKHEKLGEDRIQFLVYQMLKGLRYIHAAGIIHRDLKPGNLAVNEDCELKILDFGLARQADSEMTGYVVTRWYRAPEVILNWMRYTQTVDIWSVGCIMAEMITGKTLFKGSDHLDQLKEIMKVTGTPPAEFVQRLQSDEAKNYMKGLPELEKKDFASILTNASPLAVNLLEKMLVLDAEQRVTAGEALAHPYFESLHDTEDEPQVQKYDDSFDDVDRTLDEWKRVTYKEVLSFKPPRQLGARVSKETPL
Nature of the test: Inhibition of Mitogen-activated protein kinase p38 gamma at 1 uM. The procedure, abridged:
as §2

For test [9], the species on record is Homo sapiens. Nature of the test: In vitro inhibition of gamma-interferon release by human […]. Format: functional. In outline:
(§3)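 Human PBMC were isolated from buffy coats and diluted 1:1 in saline. Cells were held at 5×10^5 cells/mL in RPMI1640 with 2 mM glutamine and penicillin/streptomycin, then preincubated 30 min with compound. IL-12: 2% FCS, IFN-γ 95 ng/mL for 18 h, then LPS for 24 h. IL-2 and IFN-γ: 10% FCS, phytohemagglutinin for 48 h. Supernatant cytokine measured by sandwich ELISA.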

The species entered for test [10] is Homo sapiens. Nature of the test: In vitro inhibition of cytokine IL-12 release by human […]. Format: functional. The procedure, abridged: as §3
Test [11] is filed under the species Homo sapiens. Nature of the test: In vitro inhibition of cytokine IL-2 release by human […]. It counts as functional. In outline: as §3
For test [12], the target named is Mitogen-activated protein kinase 8 (Homo sapiens) (UniProt P45983). The test is described as follows: Inhibition of c-Jun N-terminal kinase 1 at 10 uM. The procedure, abridged:
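JNK1 activity from UV-stimulated MCF-7 cells, measured with a JNK1 kinase kit in presence of compound.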

The species entered for test [13] is Mus musculus. Nature of the test: Inhibition of ear swelling in oxazolone-induced murine allergic contact dermatitis at 0.5 mg/ear at 24 hr. It counts as functional. The procedure, abridged: (§4)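 Groups of six female inbred BALB/cABOM mice (18–21 g) were sensitized with oxazolone on the clipped abdomen 7 days before right-ear challenge. Compound in acetone (20 μL) or vehicle was applied once, 30 min after challenge. Ear swelling (right minus left ear thickness) was read at 24, 48 and 72 h. Values are mean % inhibition ± SEM of four or five experiments.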

In test [14] the test system is Mus musculus. The test is described as follows: Inhibition of ear swelling induced by 12-O-tetradecanoylphorbol-13-acetate (TPA) in murine chronic irritative contact dermatitis model at 0.5 mg/ear (in vivo). It counts as functional. In outline:
(§5)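 Murine TPA-induced chronic irritative ear dermatitis, with compound given topically per ear. Ear swelling and ear weight were determined 5 h after the last application. Values are mean % inhibition ± SEM of three to five experiments.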

The species named for test [15] is Mus musculus. Nature of the test: Inhibition of ear swelling induced by oxazolone induced murine allergic contact dermatitis model at 0.5 mg/ear at 72 hr. Format: functional. In outline: as §4
The subject of test [16] is Mus musculus. The test is described as follows: Inhibition of ear weight induced by 12-O-tetradecanoylphorbol-13-acetate (TPA) in murine chronic irritative contact dermatitis model at 0.5 mg/ear (in vivo). Format: functional. In outline:
as §5

The target in test [17] is T5, Myeloperoxidase (Mus musculus) (UniProt P11247).
T5 sequence (whole entry): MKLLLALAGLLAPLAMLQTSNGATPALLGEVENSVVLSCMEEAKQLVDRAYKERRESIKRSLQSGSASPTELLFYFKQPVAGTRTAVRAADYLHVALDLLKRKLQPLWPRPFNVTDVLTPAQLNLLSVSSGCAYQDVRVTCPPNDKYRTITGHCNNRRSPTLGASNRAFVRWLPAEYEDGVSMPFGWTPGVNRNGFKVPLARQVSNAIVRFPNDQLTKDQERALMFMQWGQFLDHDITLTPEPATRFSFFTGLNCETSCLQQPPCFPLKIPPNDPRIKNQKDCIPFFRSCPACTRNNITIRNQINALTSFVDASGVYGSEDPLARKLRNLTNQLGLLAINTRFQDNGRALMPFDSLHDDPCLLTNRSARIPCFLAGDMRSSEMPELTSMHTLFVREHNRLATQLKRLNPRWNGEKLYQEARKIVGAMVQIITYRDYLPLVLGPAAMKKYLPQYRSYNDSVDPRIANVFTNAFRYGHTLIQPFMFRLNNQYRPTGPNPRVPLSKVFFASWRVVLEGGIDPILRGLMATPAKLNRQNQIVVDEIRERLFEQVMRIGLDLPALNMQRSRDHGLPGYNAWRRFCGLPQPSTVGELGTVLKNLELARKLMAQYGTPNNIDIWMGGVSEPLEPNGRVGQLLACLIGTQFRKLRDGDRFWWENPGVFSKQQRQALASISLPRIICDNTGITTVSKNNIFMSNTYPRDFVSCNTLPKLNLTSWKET
Nature of the test: Inhibition of myeloperoxidase (MPO) activity induced by TPA in murine chronic irritative contact dermatitis model at 0.5 mg/ear (in vivo). Format: organism-based.

In test [18] the target is T2, MAP kinase p38. The test is described as follows: In vitro inhibition of cytokine IL-6 release by human […]. It counts as functional. In outline: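 PBMC isolated from buffy coats, 5×10^5 cells/mL in RPMI1640 plus 2% FCS, glutamine and antibiotics. Compound added 30 min before LPS; culture 6 h. Supernatant IL-6 or IL-8 quantified by ELISA kits.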
The target of test [19] is T2, MAP kinase p38. The test is described as follows: In vitro inhibition of cytokine IL-10 release by human […]. Format: functional. In outline: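 Buffy-coat PBMC at 5×10^5 cells/mL in RPMI1640 with 10% FCS, glutamine, antibiotics; 30 min compound preincubation, then phytohemagglutinin stimulation and 48 h incubation.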
Test [20] concerns the target T2, MAP kinase p38. The test is described as follows: In vitro inhibition of cytokine IL-8 release by human peripheral blood mononuclear cells.
For test [21], the system named is Mus musculus. Nature of the test: Inhibition of ear swelling induced by oxazolone in murine allergic contact dermatitis model at 0.5 mg/ear at 48 hr (in vivo).
Test [22] has as its target T5, Myeloperoxidase (Mus musculus). The test is described as follows: Inhibition of myeloperoxidase (MPO) activity induced by oxazolone in murine allergic contact dermatitis model at 0.5 mg/ear at 72 hr.

T1 sequence (Q16539 whole entry): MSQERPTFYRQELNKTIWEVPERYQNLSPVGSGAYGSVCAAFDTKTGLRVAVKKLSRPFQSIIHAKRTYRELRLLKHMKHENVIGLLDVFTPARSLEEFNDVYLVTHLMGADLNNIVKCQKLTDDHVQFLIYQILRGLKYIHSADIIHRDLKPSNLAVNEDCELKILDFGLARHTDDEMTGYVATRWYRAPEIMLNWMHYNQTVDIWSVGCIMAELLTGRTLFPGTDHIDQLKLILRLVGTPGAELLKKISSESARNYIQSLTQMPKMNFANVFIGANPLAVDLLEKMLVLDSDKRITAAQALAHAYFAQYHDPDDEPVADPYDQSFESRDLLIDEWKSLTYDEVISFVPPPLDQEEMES
Mitogen-activated protein kinase; ERK1/ERK2 (Homo sapiens), sequence (P27361 whole entry, looked up): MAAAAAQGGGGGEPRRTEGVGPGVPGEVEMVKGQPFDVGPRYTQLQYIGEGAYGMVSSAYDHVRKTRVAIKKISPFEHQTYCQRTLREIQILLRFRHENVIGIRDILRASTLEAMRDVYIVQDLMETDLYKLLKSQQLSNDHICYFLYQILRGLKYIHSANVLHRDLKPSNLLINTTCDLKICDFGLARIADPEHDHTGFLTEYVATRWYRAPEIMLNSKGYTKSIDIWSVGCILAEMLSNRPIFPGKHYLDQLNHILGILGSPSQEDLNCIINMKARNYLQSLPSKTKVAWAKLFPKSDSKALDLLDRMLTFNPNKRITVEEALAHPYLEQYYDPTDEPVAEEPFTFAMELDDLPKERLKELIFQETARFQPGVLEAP
Mitogen-activated protein kinase; ERK1/ERK2 (Homo sapiens), sequence (P28482 whole entry, looked up): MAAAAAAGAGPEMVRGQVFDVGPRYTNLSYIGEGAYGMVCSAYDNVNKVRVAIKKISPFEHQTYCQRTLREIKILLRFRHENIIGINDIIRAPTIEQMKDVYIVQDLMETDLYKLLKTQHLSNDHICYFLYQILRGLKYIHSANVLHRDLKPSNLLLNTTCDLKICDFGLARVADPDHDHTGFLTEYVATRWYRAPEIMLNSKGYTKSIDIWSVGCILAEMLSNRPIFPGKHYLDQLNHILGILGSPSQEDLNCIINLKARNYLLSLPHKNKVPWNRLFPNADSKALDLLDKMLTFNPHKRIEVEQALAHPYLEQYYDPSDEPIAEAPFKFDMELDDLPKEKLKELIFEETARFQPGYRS
Mitogen-activated protein kinase 8 (Homo sapiens), sequence (P45983 whole entry): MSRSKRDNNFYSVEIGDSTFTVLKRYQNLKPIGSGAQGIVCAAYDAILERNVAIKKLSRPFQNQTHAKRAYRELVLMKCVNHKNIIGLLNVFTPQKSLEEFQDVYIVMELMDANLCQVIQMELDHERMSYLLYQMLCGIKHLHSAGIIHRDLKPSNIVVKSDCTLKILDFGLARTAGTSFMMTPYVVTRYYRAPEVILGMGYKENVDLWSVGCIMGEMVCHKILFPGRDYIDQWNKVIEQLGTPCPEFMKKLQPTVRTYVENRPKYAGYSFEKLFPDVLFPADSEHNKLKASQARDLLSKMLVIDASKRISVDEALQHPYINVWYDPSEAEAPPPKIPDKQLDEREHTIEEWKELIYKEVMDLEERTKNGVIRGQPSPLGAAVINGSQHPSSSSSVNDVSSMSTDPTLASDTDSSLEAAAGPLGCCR
Mitogen-activated protein kinase 11 (Homo sapiens), sequence (Q15759 whole entry, canonical isoform): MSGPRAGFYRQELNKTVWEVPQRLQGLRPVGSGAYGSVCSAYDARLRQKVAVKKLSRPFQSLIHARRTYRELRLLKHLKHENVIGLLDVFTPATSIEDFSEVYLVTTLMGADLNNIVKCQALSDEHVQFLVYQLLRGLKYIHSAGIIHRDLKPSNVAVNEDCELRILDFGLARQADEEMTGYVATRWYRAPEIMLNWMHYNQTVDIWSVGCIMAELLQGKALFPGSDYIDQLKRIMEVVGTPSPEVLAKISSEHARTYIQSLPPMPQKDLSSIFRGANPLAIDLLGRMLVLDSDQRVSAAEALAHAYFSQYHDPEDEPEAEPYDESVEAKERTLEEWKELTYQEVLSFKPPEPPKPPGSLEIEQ

What is called IC50 is the concentration needed to halve the response being measured. Regarding `CC(=O)Nc1ccccc1Nc1ccc(C(=O)c2ccccc2C)c(Cl)c1`, the values for the IC50 in [1], in test [2] and in [3] were 63 nM, 21 nM and 10 nM, respectively.
On the same counts, the results for `CCOC(=O)Nc1ccccc1Nc1ccc(C(=O)c2ccccc2C)c(Cl)c1` are 42 nM, 16 nM and 6 nM.
On the same counts, the results for `Nc1ccccc1Nc1ccc(C(=O)c2ccccc2)cc1` are 145 nM, 226 nM and 159 nM.
On the same counts, the results for `COc1ccccc1C(=O)c1ccc(Nc2ccccc2N)cc1Cl` are 5 nM, 28 nM and 20 nM.
Regarding `Nc1ccccc1Nc1ccc(C(=O)c2ccccc2-c2ccccc2)cc1`, the IC50 was 811 nM in test [1], 483 nM in test [2] and 444 nM in [3].
On the same counts, the results for `C=C(c1ccccc1C)c1ccc(Nc2ccccc2N)cc1Cl` are 1550 nM, over 5000 nM and over 10000 nM.
On the same counts, the results for `Nc1ccccc1Nc1ccc(C(=O)c2ccccc2Br)cc1` are 54 nM, 45 nM and 34 nM.
On the same counts, the results for `Cc1ccccc1C(=O)c1ccc(Nc2ccccc2N)cc1C` are 13 nM, 22 nM and 8 nM.
As a reminder, the inhibition is the percentage by which the read-out fell short of the control. The low end stands for a weak effect, the high end for a strong effect. On to `Fc1ccc(-c2ncn(C3CCNCC3)c2-c2ccncc2)cc1` [VK-19911], for which the inhibition was determined as 0% in test [4]; 73% in test [5]; 59% in test [6]; 8% in test [7]; 0% in test [8]; 9% in [12]. The IC50 in test [9], in test [10] and in [11] was over 1000 nM throughout.
For `Cc1ccccc1C(=O)c1ccc(Nc2ccccc2[N+](=O)[O-])cc1Cl`, the IC50 in test [1] turned out to be 437 nM; in test [2], 427 nM; in test [3], 382 nM.
On the same counts, the results for `Cc1ccccc1C(=O)c1ccc(Nc2ccccc2N)cc1` are 29 nM, 67 nM and 47 nM.
On the same counts, the results for `Cc1cccc(C(=O)c2ccc(Nc3ccccc3N)cc2)c1` are 574 nM, 580 nM and 467 nM.
On the same counts, the results for `Cc1ccccc1Cc1ccc(Nc2ccc(F)cc2N)cc1Cl` are over 100000 nM, over 10000 nM and over 10000 nM.
As to `Cc1ccccc1C(=O)c1ccc(N(C)c2ccccc2N)cc1Cl`, the IC50 came to 101 nM in test [1], 70 nM in test [2] and 44 nM in [3].
Regarding `Cc1ccccc1C(=O)c1ccc(Nc2ccccc2)cc1Cl`, the IC50 in test [1] is 7 nM; in test [2] it was 119 nM; in test [3], 24 nM.
On the same counts, the results for `Cc1cc(C(=O)c2ccccc2C)ccc1Nc1ccccc1N` are 143 nM, 343 nM and 127 nM.
In general, Inhibition refers to the relative decrease from the control value, in per cent. Low values mean little suppression, high ones strong suppression. On to `Cc1cc(F)ccc1Nc1ccc(C(=O)c2ccccc2C)c(Cl)c1`, for which the inhibition in test [4] worked out at 0%; in test [5], 88%; in test [6], 92%; in test [7], 4%; in test [8], 5%; in test [17], 60%. Moreover, the inhibition in [12] came to 0%; in [22], 57%. The IC50 in test [1] was 4 nM; in [9], over 1000 nM; in [2], 17 nM; in [3], 4 nM; in [10], over 1000 nM; in test [11], over 1000 nM. Further, the half-inhibitory concentration (IC50) in test [18] was determined as 35 nM; in [19], 51 nM; in [20], 79 nM. Also, the Inhibition in test [13] was 40%; in test [14], 26%; in test [15], 54%; in test [16], 26%; in test [21], 46%.
With `CCNC(=O)Nc1ccccc1Nc1ccc(C(=O)c2ccccc2C)c(Cl)c1`, the IC50 came to 21 nM in test [1], 9 nM in test [2] and 3 nM in test [3].
In the case of `Nc1ccccc1Nc1ccc(C(=O)c2ccccc2)c(Cl)c1`, the values for the IC50 in test [1], in test [2] and in [3] were 139 nM, 437 nM and 214 nM, respectively.
On the same counts, the results for `Cc1ccccc1Nc1ccc(C(=O)c2ccccc2C)c(Cl)c1` are 12 nM, 26 nM and 14 nM.
On the same counts, the results for `O=C(c1ccccc1)c1ccc(Nc2ccccc2)cc1` are 193 nM, 175 nM and 1349 nM.
